Results: ChEMBL document CHEMBL5036326, “Development of Covalent, Clickable Probes for Adenosine A1 and A3 Receptors” (J Med Chem, 2021)
Active and inactive are the calls of the source. The rule behind the calls is not given here.

Experiments:
[1] = molecular target: T1, Adenosine receptor A1 (Homo sapiens) (UniProt P30542); conditions: Flp-In-CHO, Membrane, filed as antagonist, time 40.0 min
T1 sequence (whole entry): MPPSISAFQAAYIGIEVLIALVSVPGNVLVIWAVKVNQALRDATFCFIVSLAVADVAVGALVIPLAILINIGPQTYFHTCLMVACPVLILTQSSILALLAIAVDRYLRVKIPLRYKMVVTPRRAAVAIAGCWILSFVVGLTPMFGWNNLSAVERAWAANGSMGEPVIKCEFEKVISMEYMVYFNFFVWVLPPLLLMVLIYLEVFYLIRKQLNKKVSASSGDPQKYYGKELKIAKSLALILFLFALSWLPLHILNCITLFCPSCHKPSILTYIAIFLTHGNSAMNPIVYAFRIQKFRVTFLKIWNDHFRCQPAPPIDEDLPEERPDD

[2] = molecular target: T2, Adenosine receptor A1 (Homo sapiens, UniProt P30542); experiment: Displacement of [3H] DPCPX from human A1 adenosine receptor expressed in Flp-In-CHO cell membrane incubated for 4 hrs by microbeta scintillation counting method; type: cell membranes
T2 sequence (P30542 whole entry): T1 sequence (whole entry)

[3] = molecular target: T1, Adenosine receptor A1 (Homo sapiens); conditions: Flp-In-CHO, Membrane, filed as antagonist, time 40.0 min; remark: listed apart in the source
[4] = molecular target: T2, Adenosine receptor A1; experiment: Antagonist activity at human adenosine A1 receptor expressed in Flp-In-CHO cell membrane assessed as inhibition of NECA-induced cAMP accumulation in presence of forskolin measured after 40 mins by alpha screen LANCE assay; type: functional, cell membranes
[5] = molecular target: T2, Adenosine receptor A1; experiment: Antagonist activity at human adenosine A1 receptor expressed in Flp-In-CHO cell membrane assessed as inhibition of forskolin-stimulated cAMP accumulation preincubated for 5 min followed by forskolin stimulation and further incubated for 30 mins in presence of NECA by alphascreen LANCE assay
[6] = molecular target: T3, Adenosine receptor A3 (Homo sapiens) (UniProt P0DMS8); experiment: Inhibition of CA200645 binding to NanoLuc-fused human Adenosine A3 receptor expressed in HEK293-A cells using furimazine as substrate preincubated for 3 hrs followed by ligand washout and further incubated for 60 mins with CA200645 by NanoBRET assay; type: cell-based
T3 sequence (whole entry): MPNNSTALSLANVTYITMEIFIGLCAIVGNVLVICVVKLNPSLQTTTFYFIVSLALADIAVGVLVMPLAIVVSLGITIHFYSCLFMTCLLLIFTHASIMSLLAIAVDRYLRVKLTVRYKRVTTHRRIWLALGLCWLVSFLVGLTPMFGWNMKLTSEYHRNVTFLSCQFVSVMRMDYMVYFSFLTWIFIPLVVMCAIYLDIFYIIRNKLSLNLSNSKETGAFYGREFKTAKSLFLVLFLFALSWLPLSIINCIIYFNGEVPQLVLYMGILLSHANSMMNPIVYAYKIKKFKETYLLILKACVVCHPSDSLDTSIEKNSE
In short: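 HEK293A cells transiently transfected (PEI) with N-terminal Nluc-A3R cDNA, assayed 48 h post-transfection. Cells incubated with competing ligands for 3 h in binding buffer, then washed 6 × 20 min. 5 nM CA200645 added for 60 min at room temperature, then 10 μM furimazine (final). BRET read as 610/460 nm emission ratio at 25 °C. Nonspecific binding defined with 1 μM MRS1220.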

[7] = Solubility of the compound at 10 uM; type: physicochemical
[8] = molecular target: T1, Adenosine receptor A1 (Homo sapiens); experiment: Displacement of [3H] DPCPX from human A1 adenosine receptor expressed in Flp-In-CHO cell membrane at 1 uM incubated for 4 hrs by microbeta scintillation counting method; type: cell membranes; conditions: filed as antagonist
In short: (§1)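 Membranes (15 μg) from hA1R-FlpInCHO cells incubated with competing ligand and about 1 nM [3H]DPCPX for 4 h at 25 °C. Binding buffer: HEPES, glucose, salts, 1 unit/mL ADA, pH 7.4. Filtration, ice-cold 0.9% NaCl washes, then β-counting. Nonspecific binding defined with 1 μM SLV320. Specific binding normalized to binding without competitor.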

[9] = molecular target: T1, Adenosine receptor A1 (Homo sapiens); experiment: Displacement of [3H] DPCPX from human A1 adenosine receptor expressed in Flp-In-CHO cell membrane at 10 uM incubated for 4 hrs by microbeta scintillation counting method; type: cell membranes
In short: as §1

[10] = molecular target: T4, Adenosine receptor A2a (Homo sapiens, UniProt P29274); conditions: Flp-In-CHO, Membrane, filed as antagonist, time 40.0 min
[11] = molecular target: T5, Adenosine receptor A2b (Homo sapiens) (UniProt P29275); experiment: (§2) Antagonist activity at human adenosine A2B receptor expressed in Flp-In-CHO cell membrane assessed as inhibition of NECA-induced cAMP accumulation in presence of forskolin measured after 40 mins by alpha screen LANCE assay; type: functional; conditions: filed as antagonist
T5 sequence (whole entry): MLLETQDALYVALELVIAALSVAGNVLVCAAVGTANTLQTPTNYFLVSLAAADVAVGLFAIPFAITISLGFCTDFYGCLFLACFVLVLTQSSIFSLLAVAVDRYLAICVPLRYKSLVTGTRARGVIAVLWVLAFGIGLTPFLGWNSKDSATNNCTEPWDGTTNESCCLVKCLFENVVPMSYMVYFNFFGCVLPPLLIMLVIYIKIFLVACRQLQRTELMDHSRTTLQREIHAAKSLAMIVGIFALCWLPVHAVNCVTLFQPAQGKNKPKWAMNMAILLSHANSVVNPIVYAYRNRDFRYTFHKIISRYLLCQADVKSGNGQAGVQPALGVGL
In short: (§3)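 A2BR-FlpInCHO cells seeded at 30000 cells/well and incubated overnight at 37 °C. Antagonists tested against a submaximal (EC80) NECA concentration; NECA curves run alongside. cAMP response normalized to buffer (0%) and 3 μM forskolin (100%). Affinity derived by fitting NECA–antagonist interaction data to a competitive model. Duplicates, ≥3 experiments.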

[12] = molecular target: T6, Adenosine receptor A2b (Homo sapiens, UniProt P29275); experiment: as §2; type: functional
T6 sequence (P29275 whole entry): T5 sequence (whole entry)
In short: as §3

[13] = molecular target: T7, Adenosine receptor A3 (Homo sapiens, UniProt P0DMS8); experiment: Antagonist activity at human adenosine A3 receptor expressed in Flp-In-CHO cell membrane assessed as inhibition of NECA-induced cAMP accumulation in presence of forskolin measured after 40 mins by alpha screen LANCE assay; type: functional, cell membranes
T7 sequence (P0DMS8 whole entry): T3 sequence (whole entry)

[14] = molecular target: T3, Adenosine receptor A3 (Homo sapiens); conditions: Flp-In-CHO, Membrane, filed as antagonist, time 40.0 min
[15] = molecular target: T2, Adenosine receptor A1; experiment: Displacement of [3H] DPCPX from human adenosine A1 receptor expressed in Flp-In-CHO cell membrane incubated for 3 hrs followed by compound washout and further incubated for 4 hrs with radioligand by microbeta scintillation counting method; type: cell membranes
[16] = molecular target: T4, Adenosine receptor A2a; experiment: Antagonist activity at human adenosine A2A receptor expressed in Flp-In-CHO cell membrane assessed as inhibition of NECA-induced cAMP accumulation in presence of forskolin measured after 40 mins by alpha screen LANCE assay; type: functional, cell membranes

T4 sequence (P29274 whole entry): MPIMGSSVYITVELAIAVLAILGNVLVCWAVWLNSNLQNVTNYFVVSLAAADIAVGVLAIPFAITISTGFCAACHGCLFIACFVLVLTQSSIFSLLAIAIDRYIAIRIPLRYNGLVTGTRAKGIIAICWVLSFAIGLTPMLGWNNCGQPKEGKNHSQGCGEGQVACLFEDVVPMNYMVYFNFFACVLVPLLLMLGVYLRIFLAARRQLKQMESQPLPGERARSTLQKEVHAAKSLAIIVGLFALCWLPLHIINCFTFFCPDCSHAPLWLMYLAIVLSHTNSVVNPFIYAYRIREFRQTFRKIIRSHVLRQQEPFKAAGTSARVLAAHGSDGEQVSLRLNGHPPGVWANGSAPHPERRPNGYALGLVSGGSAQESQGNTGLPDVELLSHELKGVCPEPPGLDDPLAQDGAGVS

SMILES	Ki [2]	pKb [3]	Ki [4]	Ki [5]	Ki [12]	Ki [13]	Ki [15]	Ki [16]	also measured
O[C@H]1CC[C@H](Nc2nc(-c3ccccc3)nc3[nH]ccc23)CC1	0.6 nM	9.27	0.4 nM	0.5 nM					pKb [1]: 9.44
CCCCn1c(=O)c2nc(C34CCC(C(=O)OC)(CC3)CC4)[nH]c2n(CCCNC(=O)c2ccc(S(=O)(=O)O)cc2)c1=O	179 nM	7.04		92 nM					inhibition [6]: inactive
CCCCn1c(=O)c2nc(C3CCCCC3)[nH]c2n(CCCNC(=O)c2ccc(S(=O)(=O)F)cc2)c1=O	12.1 nM	7.59		26 nM					solubility [7]: Insoluble; Activity [8]: Active; Activity [9]: inactive
CCCn1c(=O)c2nc(C34CCC(C(=O)NCCCN=[N+]=[N-])(CC3)CC4)[nH]c2n(CCCNC(=O)c2ccc(S(=O)(=O)F)cc2)c1=O	3.5 nM	9.19	2.8 nM	0.6 nM	17.8 nM	11 nM	7.8 nM	26.3 nM	pKb [1]: 8.56; pKb [10]: 7.58; pKb [11]: 7.75; pKb [14]: 7.96
C#CCNC(=O)C12CCC(c3nc4c(=O)n(CCCC)c(=O)n(CCCNC(=O)c5ccc(S(=O)(=O)F)cc5)c4[nH]3)(CC1)CC2	26.1 nM	6.23	30.9 nM	585 nM		46.8 nM	38.8 nM		pKb [1]: 7.51; inhibition ([6]; filed as antagonist): Active; pKb [14]: 7.33
C#CCCCCNC(=O)C12CCC(c3nc4c(=O)n(CCCC)c(=O)n(CCCNC(=O)c5ccc(S(=O)(=O)F)cc5)c4[nH]3)(CC1)CC2	1.6 nM		3.9 nM	0.6 nM	35.4 nM	43.7 nM	9.3 nM		inhibition ([6]; filed as antagonist): Active
CCCCn1c(=O)c2nc(C34CCC(C(=O)NCCOCCOCCOCCN=[N+]=[N-])(CC3)CC4)[nH]c2n(CCCNC(=O)c2ccc(S(=O)(=O)F)cc2)c1=O					95.5 nM	8.3 nM		36.3 nM	
CCCCn1c(=O)c2nc(C34CCC(C(=O)NCCOCCOCCN=[N+]=[N-])(CC3)CC4)[nH]c2n(CCCNC(=O)c2ccc(S(=O)(=O)F)cc2)c1=O	6.1 nM	8.86	3.5 nM	1.4 nM	22.9 nM	39.8 nM	10 nM	31.6 nM	pKb [1]: 8.45; pKb [10]: 7.5; pKb [11]: 7.64; pKb [14]: 7.4
CCCCn1c(=O)c2nc(C34CCC(C(=O)NCCCN=[N+]=[N-])(CC3)CC4)[nH]c2n(CCCNC(=O)c2ccc(S(=O)(=O)O)cc2)c1=O	605 nM	7.06		87.5 nM					inhibition [6]: inactive
CCCCn1c(=O)c2nc(C34CCC(C(=O)NCCCN=[N+]=[N-])(CC3)CC4)[nH]c2n(CCCNC(=O)c2ccc(S(=O)(=O)F)cc2)c1=O					79.4 nM	4.2 nM		38 nM	inhibition ([6]; filed as antagonist): Active
CCCCn1c(=O)c2nc(C34CCC(C(=O)OC)(CC3)CC4)[nH]c2n(CCCNC(=O)c2ccc(S(=O)(=O)F)cc2)c1=O	17.3 nM	7.77		17.1 nM			89.3 nM		inhibition ([6]; filed as antagonist): Active
CCCCn1c(=O)c2nc(C34CCC(C(=O)NCCCCCCCCN=[N+]=[N-])(CC3)CC4)[nH]c2n(CCCNC(=O)c2ccc(S(=O)(=O)F)cc2)c1=O	3.7 nM		10.2 nM	2.4 nM	6.7 nM		16.1 nM		
CCCn1c(=O)[nH]c2nc(-c3ccc(S(=O)(=O)N4CCN(c5ccc(Cl)cc5)CC4)cc3)[nH]c2c1=O					1.3 nM				pKb [11]: 8.87
CCCCn1c(=O)c2nc(C34CCC(C(=O)NCCCCN=[N+]=[N-])(CC3)CC4)[nH]c2n(CCCNC(=O)c2ccc(S(=O)(=O)F)cc2)c1=O					26.3 nM	4.9 nM		166 nM	
